Laboratory results from ChEMBL document CHEMBL1268917, “Synthesis and biological evaluation of radio-iodinated benzimidazoles as SPECT imaging agents for NR2B subtype of NMDA receptor” (Bioorg Med Chem, 2010).

How the values were obtained:
[1] = target: Glutamate receptor ionotropic, NMDA 2B (Rattus norvegicus) (UniProt Q00960); test: Binding affinity to NR2B receptor in rat cerebral cortex at 0.09 to 0.14 nM after 30 mins by autoradiography in presence of prazosin relative to control; format: tissue-based; details: tested as the 125I-labelled form
Outline: (§1)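 Rinsed three times 3 min in cold buffer with 1% BSA, dipped in cold water, air-dried, exposed to imaging plates; PSL per mm² in ROIs. Expressed as % control binding; at least triplicate slices from three rats.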

[2] = target: Glutamate receptor ionotropic, NMDA 2B (Rattus norvegicus) (UniProt Q00960); test: Binding affinity to NR2B receptor in rat hippocampus at 0.09 to 0.14 nM after 30 mins by autoradiography in presence of prazosin relative to control; format: tissue-based; details: tested as the 125I-labelled form; outline: as §1
[3] = target: Glutamate receptor ionotropic, NMDA 2B (Rattus norvegicus) (UniProt Q00960); test: Binding affinity to NR2B receptor in rat cerebellum at 0.09 to 0.14 nM after 30 mins by autoradiography in presence of prazosin relative to control; format: tissue-based; details: tested as the 125I-labelled form; outline: as §1
[4] = target: Glutamate receptor ionotropic, NMDA 2B (Rattus norvegicus) (UniProt Q00960); test: Binding affinity to NR2B receptor in rat cerebral cortex at 0.09 to 0.14 nM after 30 mins by autoradiography in presence of DTG relative to control; format: tissue-based; details: tested as the 125I-labelled form; outline: as §1
[5] = target: Glutamate receptor ionotropic, NMDA 2B (Rattus norvegicus) (UniProt Q00960); test: Binding affinity to NR2B receptor in rat hippocampus at 0.09 to 0.14 nM after 30 mins by autoradiography in presence of DTG relative to control; format: tissue-based; details: tested as the 125I-labelled form; outline: as §1
[6] = target: Glutamate receptor ionotropic, NMDA 2B (Rattus norvegicus) (UniProt Q00960); test: Binding affinity to NR2B receptor in rat cerebellum at 0.09 to 0.14 nM after 30 mins by autoradiography in presence of DTG relative to control; format: tissue-based; details: tested as the 125I-labelled form; outline: as §1
[7] = target: Glutamate receptor ionotropic, NMDA 2B (Rattus norvegicus, UniProt Q00960); test: Displacement of [3H]ifenprodil from NR2B receptor in rat cortical synaptic membranes; format: cell membranes, Membrane
[8] = Octanol-buffer partition coefficient, log D of the compound at pH 7.4; format: physicochemical
[9] = Lipophilicity, log P of the compound; format: physicochemical; details: octanol/water
[10] = target: Glutamate receptor ionotropic, NMDA 2B (Rattus norvegicus) (UniProt Q00960); test: Binding affinity to NR2B receptor in rat cerebral cortex at 0.09 to 0.14 nM after 30 mins by autoradiography in presence of Ro-256981 relative to control; format: tissue-based; details: tested as the 125I-labelled form; outline: as §1
[11] = target: Glutamate receptor ionotropic, NMDA 2B (Rattus norvegicus) (UniProt Q00960); test: Binding affinity to NR2B receptor in rat hippocampus at 0.09 to 0.14 nM after 30 mins by autoradiography in presence of Ro-256981 relative to control; format: tissue-based; details: tested as the 125I-labelled form; outline: as §1
[12] = target: Glutamate receptor ionotropic, NMDA 2B (Rattus norvegicus) (UniProt Q00960); test: Binding affinity to NR2B receptor in rat cerebellum at 0.09 to 0.14 nM after 30 mins by autoradiography in presence of Ro-256981 relative to control; format: tissue-based; details: tested as the 125I-labelled form; outline: as §1

Sequence of Glutamate receptor ionotropic, NMDA 2B (Rattus norvegicus) (Q00960 27-1482 limits assumed): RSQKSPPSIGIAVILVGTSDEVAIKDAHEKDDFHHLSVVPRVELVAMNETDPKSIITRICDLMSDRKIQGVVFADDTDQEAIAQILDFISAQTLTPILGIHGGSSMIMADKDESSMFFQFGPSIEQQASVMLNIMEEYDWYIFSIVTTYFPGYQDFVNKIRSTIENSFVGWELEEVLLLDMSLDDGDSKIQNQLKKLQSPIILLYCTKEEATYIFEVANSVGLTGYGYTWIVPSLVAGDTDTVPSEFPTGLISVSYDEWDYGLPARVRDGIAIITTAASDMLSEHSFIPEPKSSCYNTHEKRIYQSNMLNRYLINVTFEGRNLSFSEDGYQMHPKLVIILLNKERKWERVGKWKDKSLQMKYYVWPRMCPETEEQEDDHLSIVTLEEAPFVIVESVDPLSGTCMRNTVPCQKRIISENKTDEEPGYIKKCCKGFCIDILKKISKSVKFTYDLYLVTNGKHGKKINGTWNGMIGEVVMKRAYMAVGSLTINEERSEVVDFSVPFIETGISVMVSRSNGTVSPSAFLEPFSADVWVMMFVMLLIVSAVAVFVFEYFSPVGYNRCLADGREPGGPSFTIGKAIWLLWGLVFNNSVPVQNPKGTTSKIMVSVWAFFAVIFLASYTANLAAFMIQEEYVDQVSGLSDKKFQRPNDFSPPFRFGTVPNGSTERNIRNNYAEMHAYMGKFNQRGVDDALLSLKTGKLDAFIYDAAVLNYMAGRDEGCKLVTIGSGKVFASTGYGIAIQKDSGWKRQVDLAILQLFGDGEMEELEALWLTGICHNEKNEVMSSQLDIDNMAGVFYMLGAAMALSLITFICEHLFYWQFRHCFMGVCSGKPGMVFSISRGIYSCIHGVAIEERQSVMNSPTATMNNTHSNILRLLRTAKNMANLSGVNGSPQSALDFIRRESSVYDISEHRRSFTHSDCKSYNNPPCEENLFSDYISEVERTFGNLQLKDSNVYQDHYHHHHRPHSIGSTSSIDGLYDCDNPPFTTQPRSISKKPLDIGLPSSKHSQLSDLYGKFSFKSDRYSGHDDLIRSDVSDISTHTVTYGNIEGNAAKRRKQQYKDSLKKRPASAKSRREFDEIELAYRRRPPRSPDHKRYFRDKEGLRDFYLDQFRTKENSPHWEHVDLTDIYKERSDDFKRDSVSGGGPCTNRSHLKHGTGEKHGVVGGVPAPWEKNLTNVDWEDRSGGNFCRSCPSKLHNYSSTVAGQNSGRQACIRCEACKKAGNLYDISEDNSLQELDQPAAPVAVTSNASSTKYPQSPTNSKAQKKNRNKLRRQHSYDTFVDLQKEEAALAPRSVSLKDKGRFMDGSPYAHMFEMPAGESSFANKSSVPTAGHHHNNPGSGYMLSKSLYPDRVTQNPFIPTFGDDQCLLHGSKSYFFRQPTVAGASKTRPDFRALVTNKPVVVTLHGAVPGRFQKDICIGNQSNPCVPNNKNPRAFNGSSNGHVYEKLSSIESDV
Sequence of Glutamate receptor ionotropic, NMDA 2B (Q00960 whole entry): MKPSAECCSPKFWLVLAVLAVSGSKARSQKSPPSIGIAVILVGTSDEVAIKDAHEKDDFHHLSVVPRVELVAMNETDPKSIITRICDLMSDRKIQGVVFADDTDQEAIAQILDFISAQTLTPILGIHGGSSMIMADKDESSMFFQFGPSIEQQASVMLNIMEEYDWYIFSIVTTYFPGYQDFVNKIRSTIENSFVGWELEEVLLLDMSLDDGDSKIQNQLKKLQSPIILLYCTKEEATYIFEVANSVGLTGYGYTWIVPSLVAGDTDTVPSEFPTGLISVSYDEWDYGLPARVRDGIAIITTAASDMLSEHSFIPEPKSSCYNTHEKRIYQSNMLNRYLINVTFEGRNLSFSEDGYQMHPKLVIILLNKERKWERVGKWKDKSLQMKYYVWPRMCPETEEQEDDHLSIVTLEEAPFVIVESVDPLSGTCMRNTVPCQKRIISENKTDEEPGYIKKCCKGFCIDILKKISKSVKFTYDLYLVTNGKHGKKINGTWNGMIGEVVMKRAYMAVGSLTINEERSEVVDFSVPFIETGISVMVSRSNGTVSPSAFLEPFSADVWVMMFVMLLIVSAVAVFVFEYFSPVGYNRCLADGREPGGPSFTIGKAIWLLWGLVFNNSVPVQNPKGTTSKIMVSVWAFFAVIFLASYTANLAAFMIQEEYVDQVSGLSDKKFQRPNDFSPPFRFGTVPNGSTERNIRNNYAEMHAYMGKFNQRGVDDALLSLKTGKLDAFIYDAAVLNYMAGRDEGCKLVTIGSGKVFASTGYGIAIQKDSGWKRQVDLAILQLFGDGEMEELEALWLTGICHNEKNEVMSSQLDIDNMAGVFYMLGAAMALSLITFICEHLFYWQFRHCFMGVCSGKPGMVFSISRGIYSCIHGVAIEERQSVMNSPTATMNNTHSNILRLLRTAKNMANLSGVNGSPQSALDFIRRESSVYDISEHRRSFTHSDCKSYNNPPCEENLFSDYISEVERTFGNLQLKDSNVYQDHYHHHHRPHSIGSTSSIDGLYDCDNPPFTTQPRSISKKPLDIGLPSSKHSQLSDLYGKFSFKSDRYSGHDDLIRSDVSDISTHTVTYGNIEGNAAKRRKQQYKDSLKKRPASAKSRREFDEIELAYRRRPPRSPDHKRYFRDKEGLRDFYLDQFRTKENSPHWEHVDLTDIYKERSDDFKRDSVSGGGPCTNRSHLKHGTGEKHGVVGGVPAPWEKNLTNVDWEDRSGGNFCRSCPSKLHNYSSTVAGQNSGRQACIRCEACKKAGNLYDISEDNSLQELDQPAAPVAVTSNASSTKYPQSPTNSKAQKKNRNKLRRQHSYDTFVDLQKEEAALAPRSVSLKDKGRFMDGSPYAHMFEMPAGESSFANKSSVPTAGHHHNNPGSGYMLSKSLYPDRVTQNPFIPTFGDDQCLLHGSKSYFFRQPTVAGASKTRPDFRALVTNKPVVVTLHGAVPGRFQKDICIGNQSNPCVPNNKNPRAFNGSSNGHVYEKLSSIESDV

## Oc1ccc2nc(CN3CCC(Cc4ccc(I)cc4)CC3)[nH]c2c1
[1]
  Activity: 95.6%
[2]
  Activity: 92.6%
[3]
  Activity: 103%
[4]
  Activity: 93.5%
[5]
  Activity: 105%
[6]
  Activity: 101%
[7]
  Ki: 7.28 nM
[8]
  logD: 3.95
[9]
  logP: 3.95
[10]
  Activity: 58.3%
[11]
  Activity: 50.9%
[12]
  Activity: 91.8%
